Screening data from PubChem.
Hits are enriched below; roughly 3.7% of the tested compounds scored in any of these assays.
KCNQ1 act: human KCNQ1 channel potentiation or activation | B-score at 10 µM | CHO-K1 KCNQ1, thallium flux FluxOR fluorescence; stronger effect = higher value | hit rate 0.35% among 310,000;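 active means fluorescence ratio B-score, a plate-corrected score, at least three library SD, with initial intensity B-score within 5 SD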
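Material: CHO-K1 cells stably expressing KCNQ1. Medium: assay buffer for compound exposure, DMSO matched across wells. Reagent: K+/Tl+ depolarizing stimulus. Compound dosing: single-concentration screen. Times: 37 °C overnight plating, 90-min dark dye load, 20-min compound pretreatment. Technique: FluxOR Tl+ flux fluorescence.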
Kir21 inh: blocks the mouse Kir2.1 inward-rectifier potassium channel. B-score at 10 µM. hit rate 0.85% among 310,000. HEK293-Kir2.1, FluxOR thallium flux fluorescence; stronger effect = lower value. P35561;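 active means fluorescence ratio B-score at or below minus 3 SD of library scores, with starting-brightness B-score within 2 SD, cut at about -4.2 in these data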;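 further: channel flux triggered by added potassium and thallium sulfate stimulus; B-score of peak minus minimum fluorescence over baseline after thallium stimulus; more negative B-score means stronger Kir2.1 block with less thallium influx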
Target sequence (P35561 whole entry, looked up): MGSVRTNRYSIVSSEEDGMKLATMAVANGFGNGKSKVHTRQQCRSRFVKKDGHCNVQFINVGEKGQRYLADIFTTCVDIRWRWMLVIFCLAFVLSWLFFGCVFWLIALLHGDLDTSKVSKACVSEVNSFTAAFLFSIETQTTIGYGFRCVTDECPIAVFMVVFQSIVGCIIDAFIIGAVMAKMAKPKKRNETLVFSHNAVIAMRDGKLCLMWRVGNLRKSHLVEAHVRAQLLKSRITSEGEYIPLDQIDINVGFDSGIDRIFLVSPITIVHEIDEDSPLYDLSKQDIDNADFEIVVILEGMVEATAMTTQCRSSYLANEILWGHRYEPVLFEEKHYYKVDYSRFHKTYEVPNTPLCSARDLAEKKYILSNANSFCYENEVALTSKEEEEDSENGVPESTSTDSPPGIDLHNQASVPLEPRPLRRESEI
KCNK9 inh: inhibitors of human KCNK9 two-pore domain potassium channel; hit rate 1.2% among 310,000; B-score at 10 µM; HEK293 KCNK9, FluxOR thallium flux fluorescence; stronger effect = lower value; Q9NPC2;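 active means ratio B-score over 3 SD below the library mean, with starting fluorescence within 5 SD of its mean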;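 further: negative B-score means less thallium flux so channel inhibition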
KCNK3 block: human KCNK3 channel inhibition, primary screen; AID 602410; hit rate 0.84% among 340,000; CHO-KCNK3 thallium flux, FluxOR fluorescence; stronger effect = lower value; B-score at 10 µM;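 active means B-score under library mean minus 4 SD, starting fluorescence ratio at most library mean plus 5 SD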;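 further: more negative B-score means stronger inhibition of thallium flux through KCNK3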
KCNQ1 inh: inhibitors of human KCNQ1 potassium channel; hit rate 1.3% among 310,000; P51787; CHO-K1 KCNQ1, FluxOR thallium flux fluorescence; stronger effect = higher value; AID 2642; B-score at 10 µM;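 active means compounds whose thallium flux B-score, printed positive for inhibition, exceeds three library SD while starting fluorescence stays within three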;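 further: channel opened by potassium depolarization with thallium stimulus after 20 min compound exposure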
hERG rescue: compounds protecting human hERG from proarrhythmic drug block | CHO-hERG, FluxOR thallium flux, dofetilide IC70 present | hit rate 0.51% among 310,000 | Q12809 | AID 1511 | activation (rescue from dofetilide block), less the hit threshold, % at 10 µM;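 active means activation above the mean of controls blocked by dofetilide plus 5 SD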;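 further: thallium influx through hERG after potassium depolarization seen as dye fluorescence rise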
KCNK9 inh conf: human KCNK9 inhibitor confirmation; shares compounds with KCNK9 inh; HEK293 KCNK9 cells, FluxOR thallium flux fluorescence; inhibition, % at 10 µM; hit rate 43% among 4,900; AID 492992;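 active means thallium signal inhibited by more than 5 SD of the compound-free buffer control wells, on both duplicate plates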;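 further: 0% = assay buffer control wells without compound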
Kir21 sel: tests whether KCNK9 modulators also affect mouse Kir2.1. shares compounds with KCNK9 inh. Kir2.1 cells, FluxOR thallium flux fluorescence. inhibition, % at 10 µM. hit rate 4% among 4,900;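 active means thallium signal drop more than 5 SD beyond the mean of the no-compound control wells, seen in both duplicate plates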;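 further: signal is fluorescence rise after thallium addition divided by baseline fluorescence; plate controls were assay buffer only for no effect and full block by chlorpromazine control for full effect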
HEK293 Tl ctr: second check of KCNK9 modulator effects in non-induced HEK293 cells | shares compounds with KCNK9 inh | FluxOR thallium flux | inhibition, % at 10 µM | hit rate 40% among 4,900 | AID 492997;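 active means thallium signal drop beyond 5 SD of the untreated control mean, on both duplicate plates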;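 further: plate controls were buffer only IC0 wells for no effect and SID17386958 at its maximal inhibitory level for full effect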
Starred values were filed as active, the others as inactive.

`CCN(CC)c1ccc(-c2nn3c(-c4ccccc4OC)nnc3s2)cc1` gave KCNQ1 act inactive, Kir21 inh 0.25, KCNK9 inh -14*, KCNK3 block inactive, KCNQ1 inh inactive, hERG rescue -16, KCNK9 inh conf 43%*, Kir21 sel inactive and HEK293 Tl ctr inactive.
O=C(Nc1ccnn1C1CCN(Cc2ccc(CO)o2)CC1)c1ccccc1 was read as KCNQ1 act inactive, Kir21 inh -0.41, KCNK9 inh inactive, KCNK3 block inactive, KCNQ1 inh inactive and hERG rescue -12.
Screening Cc1cccn2c(=O)c(/C=C(\C#N)C(=O)NCc3ccco3)c(N3CCCCC3)nc12 returned KCNQ1 act inactive, Kir21 inh 0.7, KCNK9 inh inactive, KCNK3 block inactive, KCNQ1 inh inactive and hERG rescue -13.
Cc1cccc(N2CCN(CC(=O)NCc3ccc(Cl)cc3)CC2)c1C was read as KCNQ1 act inactive, Kir21 inh 0.21, KCNK9 inh inactive, KCNK3 block inactive, KCNQ1 inh inactive, hERG rescue -15, KCNK9 inh conf inactive, Kir21 sel inactive and HEK293 Tl ctr inactive.
Nc1cc(=O)[nH]c(SCC(=O)Nc2ccccc2Sc2ccc(Cl)cc2)n1 was read as KCNQ1 act inactive, Kir21 inh -0.09, KCNK9 inh inactive, KCNK3 block inactive, KCNQ1 inh inactive and hERG rescue -14.
`S=c1[nH]nc(-c2cccs2)n1/N=C/c1cn(-c2ccccc2)nc1-c1ccccc1` gave KCNQ1 act inactive, Kir21 inh 1.2, KCNK9 inh inactive, KCNK3 block inactive, KCNQ1 inh inactive, hERG rescue -4, KCNK9 inh conf inactive, Kir21 sel inactive and HEK293 Tl ctr inactive.
O=C(NC(=O)c1cccc(Cl)c1)OC[C@@H]1CCCN2CCCCC12 (some centres undefined) was read as KCNQ1 act inactive, Kir21 inh 0.57, KCNK9 inh inactive, KCNK3 block inactive, KCNQ1 inh inactive and hERG rescue -11.
For CC(=O)NCCC(Cc1ccccc1)c1ccco1 (centres undefined) the results were KCNQ1 act inactive, Kir21 inh -0.19, KCNK9 inh inactive, KCNK3 block inactive, KCNQ1 inh inactive and hERG rescue -1.
For Oc1ccccc1Oc1c(F)c(F)nc(N2CCCC2)c1F the results were KCNQ1 act inactive, Kir21 inh -1.8, KCNK9 inh inactive, KCNK3 block inactive, KCNQ1 inh inactive and hERG rescue -13.
`CCCOc1ccc(-c2c(=O)n(O)c3ccccc3[n+]2[O-])cc1` gave KCNQ1 act inactive, Kir21 inh -0.8, KCNK9 inh -8.9*, KCNK3 block inactive, KCNQ1 inh inactive, hERG rescue 28*, KCNK9 inh conf inactive, Kir21 sel inactive and HEK293 Tl ctr inactive.
CC1(c2ccccc2)CC(C)(C)N2C(=O)C(=O)c3cccc1c32 (centres undefined) was read as KCNQ1 act inactive, Kir21 inh -2.1, KCNK9 inh inactive, KCNK3 block inactive, KCNQ1 inh inactive, hERG rescue -17, KCNK9 inh conf inactive, Kir21 sel inactive and HEK293 Tl ctr inactive.
For CCC1SC2=NC(C)=C(C(=O)OCCOC)C(/C=C/c3ccccc3OC)N2C1=O (centres undefined) the results were KCNQ1 act inactive, Kir21 inh -0.3, KCNK9 inh inactive, KCNK3 block inactive, KCNQ1 inh inactive, hERG rescue -14, KCNK9 inh conf inactive, Kir21 sel inactive and HEK293 Tl ctr 34%*.
For Cc1ccc(SCC(=O)O/N=C(\N)c2cccc([N+](=O)[O-])c2)cc1 the results were KCNQ1 act inactive, Kir21 inh 0.04, KCNK9 inh inactive, KCNK3 block inactive, KCNQ1 inh inactive, hERG rescue -8, KCNK9 inh conf inactive, Kir21 sel inactive and HEK293 Tl ctr 28%*.
`Cc1nn(-c2ccccc2)c(Cl)c1/C=N/Nc1ccc(S(=O)(=O)Nc2ccccc2C(=O)O)cc1[N+](=O)[O-]` gave KCNQ1 act inactive, Kir21 inh 1.8, KCNK9 inh inactive, KCNK3 block inactive, KCNQ1 inh inactive, hERG rescue -11, KCNK9 inh conf inactive, Kir21 sel inactive and HEK293 Tl ctr inactive.
Screening CN(CC(=O)Nc1ccccc1C(=O)NC1CC1)Cc1ccccc1F returned KCNK3 block inactive.
For Cc1ccc(C2=Nc3ccccc3SC(c3cccc([N+](=O)[O-])c3)C2)cc1 (centres undefined) the results were KCNQ1 act inactive, Kir21 inh 1.5, KCNK9 inh -13*, KCNK3 block -13*, KCNQ1 inh inactive, hERG rescue -5, KCNK9 inh conf 71%*, Kir21 sel inactive and HEK293 Tl ctr 40%*.
`Cc1cc(=O)oc2ccc(OCC(=O)N(Cc3ccc(F)cc3)Cc3ccco3)cc12` gave KCNQ1 act inactive, Kir21 inh 1.3, KCNK9 inh inactive, KCNK3 block inactive, KCNQ1 inh inactive and hERG rescue -15.
For C#CCn1c(S(=O)(=O)Cc2ccc(OC)cc2)nc(-c2ccccc2)c1-c1ccccc1 the results were KCNQ1 act inactive, Kir21 inh 0.07, KCNK9 inh -18*, KCNK3 block -9.4*, KCNQ1 inh inactive, hERG rescue -2, KCNK9 inh conf 62%*, Kir21 sel inactive and HEK293 Tl ctr 26%*.
`O=C(Cc1coc2cc3c(cc12)CCC3)OCc1cc(=O)n2c(n1)sc1ccccc12` gave KCNQ1 act inactive, Kir21 inh 1.5, KCNK9 inh inactive, KCNK3 block inactive, KCNQ1 inh inactive, hERG rescue -16, KCNK9 inh conf inactive, Kir21 sel inactive and HEK293 Tl ctr inactive.
CCCCSc1nc(SCC(=O)NCc2ccco2)c2c3c(sc2n1)COC(C)(CC)C3 (centres undefined) was read as KCNQ1 act inactive, Kir21 inh -1.3, KCNK9 inh inactive, KCNK3 block inactive, KCNQ1 inh inactive, hERG rescue -21, KCNK9 inh conf inactive, Kir21 sel inactive and HEK293 Tl ctr inactive.
`CCN(CC(=O)NC(=O)NCc1ccccc1)Cc1ccccc1` gave KCNQ1 act inactive, Kir21 inh -1.3, KCNK9 inh inactive, KCNK3 block inactive, KCNQ1 inh inactive, hERG rescue -12, KCNK9 inh conf inactive, Kir21 sel inactive and HEK293 Tl ctr 26%*.
